Laboratory results taken from ChEMBL document CHEMBL1129462, “Synthesis and angiotensin II receptor antagonistic activities of benzimidazole derivatives bearing acidic heterocycles as novel tetrazole bioisosteres” (J Med Chem, 1996).

Legend:
[1] = Inhibition of specific binding of [125I]angiotensin II (0.2 nM) to angiotensin II receptor in bovine adrenal cortex; type: tissue-based, Bos taurus
[2] = biological target: T1, Angiotensin II receptor (Rattus norvegicus) (UniProt P29089+P25095+P35351); assay: Percent inhibition of angiotensin II (0.1 ug/kg iv) -induced pressor response 7 hr after administration of test compounds (1 mg/kg po) in conscious male Sprague-Dawley rats; type: functional, organism-based
Method in brief: (§1)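 Conscious male Sprague-Dawley rats were given the test compound at 1 mg/kg orally. They were then challenged with AII at 0.1 μg/kg iv. The AII-induced pressor response was measured 3 and 7 h after dosing and expressed as percent inhibition.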

[3] = biological target: T1, Angiotensin II receptor (Rattus norvegicus); assay: Percent inhibition of angiotensin II (0.1 ug/kg iv) -induced pressor response 3h after administration of test compounds (1 mg/kg po) in conscious male Sprague-Dawley rats; type: functional, organism-based; method in brief: as §1
Rattus norvegicus [4] = assay: Percent inhibition of AII-induced pressor response 7 hr after administration of test compounds (1 mg/kg po) in conscious male Sprague-Dawley rats.
Rattus norvegicus [5] = assay: Percent inhibition of AII (0.1 ug/kg iv) -induced pressor response at 7 hr after administration of test compounds (0.1 mg/kg po) in conscious male Sprague-Dawley rats.; type: functional; conditions: in the assay text read “3 hr” for “7 hr”
Method in brief: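 In conscious male Sprague-Dawley rats, the oral test dose was 0.1 mg/kg. The pressor response to an AII challenge (0.1 μg/kg iv) was recorded after dosing, and percent inhibition was calculated.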

[6] = Bioavailability; type: ADME, organism-based; conditions: eutheria, in vivo; read-out: BA
[7] = pka value was determined; type: physicochemical
Method in brief: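 pKa of the acidic group was estimated from the corresponding methyl ester. Titration was potentiometric with standardized 0.1 N NaOH in DMSO–H2O (2:3) at 26 °C.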

Rattus norvegicus [8] = assay: Percent inhibition of AII (0.1 ug/kg iv) -induced pressor response at 3 hr after administration of test compounds (0.1 mg/kg po) in conscious male Sprague-Dawley rats.
Rattus norvegicus [9] = assay: Percent inhibition of AII ([…]) -induced pressor response 7 hr after administration of test compounds (1 mg/kg po) in conscious male Sprague-Dawley rats.; type: functional
[10] = Partition coefficient (logP); type: physicochemical; conditions: octanol/water

Compound	IC50 [1] [nM]	inhibition [2] [%]	inhibition [3] [%]	other results
CCCOc1nc2cccc(C(=O)O)c2n1Cc1ccc(-c2ccccc2-c2nsc(O)n2)cc1	920	100	83	
Cc1nc2cccc(C(=O)O)c2n1Cc1ccc(-c2ccccc2-c2nsc(O)n2)cc1	970	71	80	
CCCCc1nc(Cl)c(CO)n1Cc1ccc(-c2ccccc2-c2nnn[nH]2)cc1 [LOSARTAN]	150			
CCCCc1nc2cccc(C(=O)O)c2n1Cc1ccc(-c2ccccc2-c2noc(O)n2)cc1	620	64	68	
CCSc1nc2cccc(C(=O)O)c2n1Cc1ccc(-c2ccccc2-c2nsc(O)n2)cc1	470	100	100	
CCCCc1nc2cccc(C(=O)OC)c2n1Cc1ccc(-c2ccccc2C2=NOS(=O)N2)cc1 (stereo unspecified)	> 1000		63	Inhibition (Rattus norvegicus [4]): 22%
CCCCc1nc2cccc(C(=O)OC)c2n1Cc1ccc(-c2ccccc2-c2nn[nH]n2)cc1	320			
CCc1nc2cccc(C(=O)O)c2n1Cc1ccc(-c2ccccc2-c2nsc(O)n2)cc1	69	100	100	
CCCCc1nc2cccc(C(=O)O)c2n1Cc1ccc(-c2ccccc2-c2nsc(O)n2)cc1	720		92	Inhibition (Rattus norvegicus [5]): 19%
CCOc1nc2cccc(C(=O)OC)c2n1Cc1ccc(-c2ccccc2-c2nsc(O)n2)cc1	750	100	100	
CCOc1nc2cccc(C(=O)O)c2n1Cc1ccc(-c2ccccc2-c2noc(=O)[nH]2)cc1 [AZILSARTAN]	420		100	bioavailability [6]: 20%; pKa [7]: 6.1; Inhibition (Rattus norvegicus [8]): 75%
CNc1nc2cccc(C(=O)O)c2n1Cc1ccc(-c2ccccc2-c2nsc(O)n2)cc1	540	29	32	
CCSc1nc2cccc(C(=O)O)c2n1Cc1ccc(-c2ccccc2-c2noc(S)n2)cc1	690	100	100	
COc1nc2cccc(C(=O)O)c2n1Cc1ccc(-c2ccccc2-c2nsc(O)n2)cc1		91	88	
Cc1nc2cccc(C(=O)O)c2n1Cc1ccc(-c2ccccc2-c2noc(S)n2)cc1	> 1000	50	57	
CCCc1nc2cccc(C(=O)O)c2n1Cc1ccc(-c2ccccc2-c2nsc(O)n2)cc1	360	100	100	
CCCSc1nc2cccc(C(=O)O)c2n1Cc1ccc(-c2ccccc2-c2nsc(O)n2)cc1	> 1000	100	100	

Compound	IC50 [1] [nM]	inhibition [2] [%]	inhibition [3] [%]	other results
CCNc1nc2cccc(C(=O)O)c2n1Cc1ccc(-c2ccccc2-c2nsc(O)n2)cc1	130	71	70	
CCOc1nc2cccc(C(=O)OC)c2n1Cc1ccc(-c2ccccc2C2=NOS(=O)N2)cc1 (stereo unspecified)	460		35	Inhibition (Rattus norvegicus [9]): 29%
CCCSc1nc2cccc(C(=O)O)c2n1Cc1ccc(-c2ccccc2-c2noc(S)n2)cc1	> 1000	100	100	
CCCCc1nc2cccc(C(=O)OC)c2n1Cc1ccc(-c2ccccc2-c2noc(S)n2)cc1	> 1000		84	Inhibition (Rattus norvegicus [8]): 7%
CCCCc1nc2cccc(C(=O)OC)c2n1Cc1ccc(-c2ccccc2-c2noc(O)n2)cc1	900			
CCc1nc2cccc(C(=O)O)c2n1Cc1ccc(-c2ccccc2-c2noc(S)n2)cc1	340	89	91	
CCCc1nc2cccc(C(=O)O)c2n1Cc1ccc(-c2ccccc2-c2noc(S)n2)cc1	390	94	96	
CSc1nc2cccc(C(=O)O)c2n1Cc1ccc(-c2ccccc2-c2noc(S)n2)cc1	1000	91	100	
CCOc1nc2cccc(C(=O)O)c2n1Cc1ccc(-c2ccccc2-c2nsc(O)n2)cc1	250		100	bioavailability [6]: 51%; pKa [7]: 6.6; logP [10]: 1.58; Inhibition (Rattus norvegicus [5]): 100%
CCOc1nc2cccc(C(=O)O)c2n1Cc1ccc(-c2ccccc2-c2nnn[nH]2)cc1	110			bioavailability [6]: 5%; pKa [7]: 5.3
CCCCc1nc2cccc(C(=O)OC)c2n1Cc1ccc(-c2ccccc2-c2nsc(O)n2)cc1	> 1000		87	Inhibition (Rattus norvegicus [5]): 10%
CCCCc1nc2cccc(C(=O)O)c2n1Cc1ccc(-c2ccccc2-c2noc(S)n2)cc1	760		82	Inhibition (Rattus norvegicus [5]): 19%
CCOc1nc2cccc(C(=O)OC)c2n1Cc1ccc(-c2ccccc2-c2nn[nH]n2)cc1	66			
CCOc1nc2cccc(C(=O)OC)c2n1Cc1ccc(-c2ccccc2-c2noc(O)n2)cc1	440	100	100	
CCCCc1nc2cccc(C(=O)O)c2n1Cc1ccc(-c2ccccc2-c2nn[nH]n2)cc1	550			
CCOc1nc2cccc(C(=O)OC)c2n1Cc1ccc(-c2ccccc2-c2noc(S)n2)cc1	> 1000	93	83	
CSc1nc2cccc(C(=O)O)c2n1Cc1ccc(-c2ccccc2-c2nsc(O)n2)cc1	500	100	100	
